The target of series [1] is T1, Voltage-dependent T-type calcium channel subunit alpha-1G (Homo sapiens, UniProt O43497). In words: Antagonist activity at T type calcium channel alpha1G expressed in HEK293 cells assessed as inhibition of peak currents at 10 uM by whole-cell patch-clamp method. In kind it is functional, cell-based. Background: The patch-clamp technique gives a direct electrical read-out from membranes.

Series [2] has as its target T1, Voltage-dependent T-type calcium channel subunit alpha-1G. Put plainly: Antagonist activity at T type calcium channel alpha1G expressed in HEK293 cells assessed as inhibition of peak currents by whole-cell patch-clamp method. In kind it is functional, cell-based. Put shortly:
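Whole-cell patch clamp on HEK293 cells expressing alpha1G. External solution contained 140 mM NaCl, CaCl2, 10 mM Hepes and 10 mM glucose at pH 7.4. Pipettes were 3–4 MΩ, with Mg-ATP in the internal solution. Currents were evoked every 15 s by a 50 ms step from −100 to −30 mV. IC50 came from dose–response fits of peak current inhibition.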

Series [3] shares this target. In words: Antagonist activity at T type calcium channel alpha1G expressed in HEK293 cells assessed as inhibition of peak currents at 1 uM by whole-cell patch-clamp method. The series is classed as functional, cell-based.
Series [4] is described as follows: AUC (0 to t) in mouse brain at 50 mg/kg, po. In kind it is ADME, organism-based. On the set-up: dose 50 mg/kg, route oral. Put shortly: (§1)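 Single oral gavage dose of 50 mg/kg to mice. Vehicle was DMA/Cremophor EL/PBS (10/10/80 v/v %). Plasma and brain were sampled. AUC0–t was calculated by the linear trapezoidal rule, and brain/plasma ratio was taken as AUCbrain/AUCplasma.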

A short description of series [5]: Inhibition of L type calcium channel at 1 uM.
Series [6] has as its target Voltage-gated inwardly rectifying potassium channel KCNH2 (Homo sapiens, UniProt Q12809). Put plainly: Inhibition of human ERG channel.
The nature of series [7]: Selectivity for T type calcium channel alpha1G over L type calcium channel.
Series [8] in a line: Tmax in mouse brain at 50 mg/kg, po. On the set-up: dose 50 mg/kg, route oral. The series is classed as ADME, organism-based. The gist of the method:
as §1

The nature of series [9]: Tmax in mouse plasma at 50 mg/kg, po. In kind it is ADME, organism-based. On the set-up: dose 50 mg/kg, route oral. Put shortly:
as §1

Series [10] addresses T1, Voltage-dependent T-type calcium channel subunit alpha-1G. In words: Antagonist activity at T type calcium channel alpha1G expressed in HEK293 cells assessed as inhibition of peak currents by whole-cell patch-clamp method.
Series [11] can be described thus: Ratio of IC50 for human ERG channel to IC50 for T type calcium channel alpha1G.
Series [12] in a line: Cmax in mouse plasma at 50 mg/kg, po. In kind it is ADME, organism-based. On the set-up: dose 50 mg/kg, route oral. The gist of the method:
as §1

Series [13] is described as follows: Cmax in mouse brain at 50 mg/kg, po. In kind it is ADME, organism-based. On the set-up: dose 50 mg/kg, route oral. Put shortly: as §1
Series [14] can be described thus: Ratio of Cmax for mouse brain to Cmax for mouse plasma at 50 mg/kg, po. On the set-up: dose 50 mg/kg, route oral. In kind it is ADME, organism-based.
Series [15] in a line: AUC (0 to t) in mouse plasma at 50 mg/kg, po. On the set-up: dose 50 mg/kg, route oral. In kind it is ADME, organism-based. Put shortly: as §1
Series [16] is described as follows: Metabolic stability in mouse liver. The series is classed as ADME, tissue-based. The conditions noted are these: liver (preparation not stated).
Series [17] in a line: Ratio of AUC (0 to t) for mouse brain to AUC (0 to t) for mouse plasma at 50 mg/kg, po. On the set-up: dose 50 mg/kg, route oral. The series is classed as ADME, organism-based. Put shortly: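 Mice got a single oral 50 mg/kg dose in DMA/Cremophor EL/PBS (10/10/80 v/v %). Plasma and brain levels were measured to give Tmax, Cmax and AUC0–t, with AUC by the linear trapezoidal rule. Brain/plasma ratio taken from the brain and plasma parameters (B/P = AUC_brain/AUC_plasma).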

T1 sequence (O43497 whole entry): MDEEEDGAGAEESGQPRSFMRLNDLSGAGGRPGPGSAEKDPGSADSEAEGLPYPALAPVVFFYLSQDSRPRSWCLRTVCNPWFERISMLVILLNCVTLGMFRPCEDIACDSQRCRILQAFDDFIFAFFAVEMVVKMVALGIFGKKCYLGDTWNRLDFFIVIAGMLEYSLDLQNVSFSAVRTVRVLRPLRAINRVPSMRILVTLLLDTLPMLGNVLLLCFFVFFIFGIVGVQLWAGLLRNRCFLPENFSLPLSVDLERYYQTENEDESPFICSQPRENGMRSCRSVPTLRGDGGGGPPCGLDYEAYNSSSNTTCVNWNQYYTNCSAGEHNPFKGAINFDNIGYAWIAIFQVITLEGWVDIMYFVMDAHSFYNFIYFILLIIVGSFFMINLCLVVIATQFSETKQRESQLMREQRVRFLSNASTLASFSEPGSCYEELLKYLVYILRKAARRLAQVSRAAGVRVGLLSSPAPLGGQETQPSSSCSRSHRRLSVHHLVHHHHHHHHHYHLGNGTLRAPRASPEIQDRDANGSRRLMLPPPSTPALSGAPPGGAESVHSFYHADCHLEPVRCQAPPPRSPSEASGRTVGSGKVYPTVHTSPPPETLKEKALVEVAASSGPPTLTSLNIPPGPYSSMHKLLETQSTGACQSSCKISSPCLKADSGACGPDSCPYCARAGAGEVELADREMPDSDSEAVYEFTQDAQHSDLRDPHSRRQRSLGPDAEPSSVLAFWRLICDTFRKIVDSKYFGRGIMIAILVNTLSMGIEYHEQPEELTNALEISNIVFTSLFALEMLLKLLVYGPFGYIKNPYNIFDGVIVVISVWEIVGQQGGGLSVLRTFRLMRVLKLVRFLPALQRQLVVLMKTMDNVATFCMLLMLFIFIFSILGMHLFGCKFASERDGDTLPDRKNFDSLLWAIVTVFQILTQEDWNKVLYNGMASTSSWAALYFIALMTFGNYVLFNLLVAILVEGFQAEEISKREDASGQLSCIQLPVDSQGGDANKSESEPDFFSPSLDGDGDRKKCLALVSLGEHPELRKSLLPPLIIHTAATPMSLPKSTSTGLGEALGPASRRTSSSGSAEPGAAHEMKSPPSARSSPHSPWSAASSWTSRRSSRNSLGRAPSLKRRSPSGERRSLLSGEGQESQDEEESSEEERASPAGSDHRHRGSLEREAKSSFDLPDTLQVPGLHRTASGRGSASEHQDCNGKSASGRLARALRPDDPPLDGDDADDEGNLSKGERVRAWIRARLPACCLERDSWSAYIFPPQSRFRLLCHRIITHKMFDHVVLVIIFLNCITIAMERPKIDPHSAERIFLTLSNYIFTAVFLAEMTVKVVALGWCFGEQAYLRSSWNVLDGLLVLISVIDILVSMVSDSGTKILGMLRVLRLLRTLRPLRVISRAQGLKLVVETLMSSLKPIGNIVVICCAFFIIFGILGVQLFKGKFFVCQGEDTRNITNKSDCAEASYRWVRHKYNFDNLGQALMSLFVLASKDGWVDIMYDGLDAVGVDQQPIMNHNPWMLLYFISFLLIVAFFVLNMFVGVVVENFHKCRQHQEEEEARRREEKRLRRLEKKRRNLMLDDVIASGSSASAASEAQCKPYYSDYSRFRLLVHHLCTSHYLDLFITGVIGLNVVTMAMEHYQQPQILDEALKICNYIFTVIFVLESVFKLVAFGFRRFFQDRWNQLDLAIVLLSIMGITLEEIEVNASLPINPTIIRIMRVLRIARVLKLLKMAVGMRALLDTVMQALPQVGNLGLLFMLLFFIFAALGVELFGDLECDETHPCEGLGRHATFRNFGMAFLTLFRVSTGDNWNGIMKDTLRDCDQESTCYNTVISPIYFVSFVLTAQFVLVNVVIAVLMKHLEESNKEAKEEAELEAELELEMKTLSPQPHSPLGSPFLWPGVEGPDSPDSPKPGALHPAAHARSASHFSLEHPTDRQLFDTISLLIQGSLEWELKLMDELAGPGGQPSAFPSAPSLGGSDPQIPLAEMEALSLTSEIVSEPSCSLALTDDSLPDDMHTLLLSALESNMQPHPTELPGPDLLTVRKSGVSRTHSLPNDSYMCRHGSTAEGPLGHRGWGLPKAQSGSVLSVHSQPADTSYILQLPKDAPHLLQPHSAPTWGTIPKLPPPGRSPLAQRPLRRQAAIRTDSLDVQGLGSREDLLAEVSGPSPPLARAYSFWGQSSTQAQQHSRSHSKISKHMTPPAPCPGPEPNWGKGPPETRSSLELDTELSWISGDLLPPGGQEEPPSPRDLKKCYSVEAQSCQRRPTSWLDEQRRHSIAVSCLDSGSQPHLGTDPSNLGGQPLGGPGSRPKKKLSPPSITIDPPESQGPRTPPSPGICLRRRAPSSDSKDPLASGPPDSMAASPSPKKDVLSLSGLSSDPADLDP
Chain of Voltage-gated inwardly rectifying potassium channel KCNH2 (Q12809 whole entry): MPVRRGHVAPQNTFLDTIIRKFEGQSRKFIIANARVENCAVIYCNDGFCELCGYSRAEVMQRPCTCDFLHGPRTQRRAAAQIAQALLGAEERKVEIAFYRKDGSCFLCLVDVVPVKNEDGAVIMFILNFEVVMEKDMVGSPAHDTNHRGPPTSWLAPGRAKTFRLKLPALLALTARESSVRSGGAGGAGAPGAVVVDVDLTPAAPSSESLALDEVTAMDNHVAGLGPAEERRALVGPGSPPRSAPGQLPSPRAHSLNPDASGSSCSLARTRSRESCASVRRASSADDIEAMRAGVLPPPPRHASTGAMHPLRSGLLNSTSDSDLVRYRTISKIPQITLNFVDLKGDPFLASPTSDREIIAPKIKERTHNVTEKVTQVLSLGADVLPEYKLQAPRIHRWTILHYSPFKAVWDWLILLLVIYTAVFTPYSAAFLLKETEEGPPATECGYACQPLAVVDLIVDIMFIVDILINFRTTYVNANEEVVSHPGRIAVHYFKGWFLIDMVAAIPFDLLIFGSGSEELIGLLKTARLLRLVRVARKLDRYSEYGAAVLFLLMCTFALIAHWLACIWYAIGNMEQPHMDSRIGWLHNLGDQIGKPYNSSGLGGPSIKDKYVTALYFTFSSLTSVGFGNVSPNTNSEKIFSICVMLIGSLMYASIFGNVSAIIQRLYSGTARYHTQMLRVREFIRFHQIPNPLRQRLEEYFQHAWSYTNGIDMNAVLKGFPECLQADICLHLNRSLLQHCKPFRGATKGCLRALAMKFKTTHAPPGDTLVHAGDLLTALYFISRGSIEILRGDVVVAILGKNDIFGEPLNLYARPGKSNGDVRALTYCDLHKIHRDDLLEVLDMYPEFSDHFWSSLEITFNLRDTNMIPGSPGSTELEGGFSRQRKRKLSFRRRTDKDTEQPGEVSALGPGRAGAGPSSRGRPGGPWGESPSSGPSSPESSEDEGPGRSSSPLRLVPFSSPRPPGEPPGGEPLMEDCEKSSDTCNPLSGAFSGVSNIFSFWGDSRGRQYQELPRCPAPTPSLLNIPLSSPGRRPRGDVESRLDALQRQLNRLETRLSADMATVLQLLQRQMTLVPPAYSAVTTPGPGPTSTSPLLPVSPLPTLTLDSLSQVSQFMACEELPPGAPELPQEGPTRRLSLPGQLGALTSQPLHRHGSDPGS

As a reminder, the inhibition is how much of the control response was suppressed. Consider `COC(=O)C(CCCN1CCN(Cc2ccc(OC)c(OC)c2OC)CC1)(c1ccc(Br)cc1)C(C)C` (stereo not drawn), for which, in series [1], the inhibition was 95.1%.

Take `COC(=O)C(CCCN1CCN(Cc2cccc(F)c2)CC1)(c1ccc(Br)cc1)C(C)C` (stereo not drawn): the inhibition in series [1] was determined as 89.3%.

On to `COC(=O)C(CCCN1CCN(Cc2ccc(OC)cc2)CC1)(c1ccc(Br)cc1)C(C)C` (stereo not drawn), for which, in [1], the inhibition stood at 96%.

As to `COC(=O)C(CCCN1CCN(Cc2cccc(C)c2)CC1)(c1ccc(Br)cc1)C(C)C` (stereo not drawn), the inhibition in [1] was found to be 94.9%.

In the case of `CCOC(=O)C(CCCN(C)CCCc1nc2ccccc2[nH]1)(c1ccccc1)C(C)C` (stereo not drawn), the inhibition in [1] amounted to 98.3%.

For `COC(=O)C(CCCN1CCN(Cc2ccccc2F)CC1)(c1ccc(Br)cc1)C(C)C` (stereo not drawn), the inhibition in [1] came out at 90.4%.

On to `COC(=O)C(CCCN(C)CCCc1nc2cc(OC)ccc2[nH]1)(c1ccc(OC)cc1)C(C)C` (stereo not drawn), for which the inhibition in [1] was found to be 91.7%.

Take `CCOC(=O)C(CCCN1CCN(Cc2ccc(OC)cc2)CC1)(c1ccccc1)C(C)C` (stereo not drawn): in [1], the inhibition stood at 96.3%.

As a reminder, the IC50 is the concentration needed to halve the response being measured. `COC(=O)C(CCCN1CCN(c2ccccc2OC)CC1)(c1ccc(Br)cc1)C(C)C` (stereo not drawn): the IC50 in series [2] was determined as 95 nM. Besides, the inhibition in series [1] came to 94.1%.

For `CCOC(=O)C(CCCN1CCN(Cc2ccc(F)cc2)CC1)(c1ccccc1)C(C)C` (stereo not drawn), in series [1], the inhibition was 94%.

For `COC(=O)C(CCCN(C)CCCc1nc2ccccc2[nH]1)(c1ccc(OC)cc1)C(C)C` (stereo not drawn), the inhibition in series [1] is 93.5%.

Regarding `COC(=O)C(CCCN1CCN(Cc2ccc(F)cc2)CC1)(c1ccc(Br)cc1)C(C)C` (stereo not drawn), the inhibition in series [1] amounted to 96.5%.

Regarding `COC(=O)C(CCCN(C)CCCc1nc2cc(OC)ccc2[nH]1)(c1ccc(Br)cc1)C(C)C` (stereo not drawn), in series [1], the inhibition is 94.5%.

Turning to `COC(=O)C(CCCN1CCN(Cc2cccc(C(F)(F)F)c2)CC1)(c1ccc(Br)cc1)C(C)C` (stereo not drawn), in series [2], the IC50 worked out at 280 nM. Moreover, the inhibition in series [1] was found to be 93%.

`COC(=O)C(CCCN(C)CCCc1nc2cc(C)c(C)cc2[nH]1)(c1ccc(Br)cc1)C(C)C` (stereo not drawn): in [3], the inhibition was 94.2%.

For orientation: AUC(0-t) means the area under the concentration-time curve up to a stated or last time point. One may read the Tmax as the time at which the peak concentration occurs. The term Cmax denotes the maximum level reached in the sampled fluid or tissue. Broadly, the Kp is the ratio of the level in a tissue or fluid to that in plasma or blood. As usually defined, the half-life is the time in which the quantity being followed falls by half. In the case of `COC(=O)C(CCCN(C)CCCc1nc2ccccc2[nH]1)(c1ccc(Br)cc1)C(C)C` (stereo not drawn), the values for the AUC(0-t) in [4] and in series [15] were 973 ng·h/mL and 3900 ng·h/mL, respectively. For the same molecule, the inhibition was 0% in series [5] and 96.9% in series [1]. In addition, the 50% inhibitory concentration (IC50) in series [6] was determined as 178 nM; in series [10], 8.17 nM. Also, the Selectivity Index in series [7] was over 1000. In addition, the Tmax in series [8] and in series [9] was 1 h each time. Also, in series [11], the Ratio IC50 stood at 21.8. For the same molecule, the figures for the Cmax in series [12] and in series [13] were 1620 ng/mL and 274 ng/mL, respectively. Further, the Kp in [14] was 0.17; in series [17] it was 0.25. In [16], this molecule gave a half-life of 1 h.

Turning to `CCOC(=O)C(CCCN(C)CCCc1nc2cc(C)c(C)cc2[nH]1)(c1ccccc1)C(C)C` (stereo not drawn), in series [1], the inhibition amounted to 91.4%.

The values above are taken from ChEMBL document CHEMBL1155867, “Synthesis and evaluation of alpha,alpha'-disubstituted phenylacetate derivatives for T-type calcium channel blockers” (Bioorg Med Chem Lett, 2008).
